From ChEMBL document CHEMBL4038329, “Side-Chain Modified Ergosterol and Stigmasterol Derivatives as Liver X Receptor Agonists” (J Med Chem, 2017) come the findings set out here.

Data set [1] is described as follows: Agonist activity at LXR in human U937 cells assessed as upregulation of SCD1 mRNA levels at 10 uM after 6 hrs by qPCR analysis relative to control. The data set is classed as cell-based. To be noted: human, 6 h, 10 µM. The gist of the method:
(§1)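 U937 cells, 3x10⁶ in 10 ml RPMI with 10% FBS, differentiated with PMA 10 ng/ml for 72 h at 37 °C, then treated with ligand (10 μM) for 6 h. Total RNA was isolated with TRIZOL; 2 µg was reverse-transcribed for 1 h at 42 °C. Transcripts were measured by qPCR. Mean ± SD of three biological samples; ANOVA with Dunnett's test.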
A general note: Quantitative PCR measures a nucleic acid by following its amplification.

A short description of data set [2]: Agonist activity at LXR in human U937 cells assessed as upregulation of SREBP1c mRNA levels at 10 uM after 6 hrs by qPCR analysis. Format: cell-based. In outline:
as §1

The target of data set [3] is T1, Oxysterols receptor LXR-alpha (Homo sapiens, UniProt Q13133).
T1 sequence (Q13133 whole entry): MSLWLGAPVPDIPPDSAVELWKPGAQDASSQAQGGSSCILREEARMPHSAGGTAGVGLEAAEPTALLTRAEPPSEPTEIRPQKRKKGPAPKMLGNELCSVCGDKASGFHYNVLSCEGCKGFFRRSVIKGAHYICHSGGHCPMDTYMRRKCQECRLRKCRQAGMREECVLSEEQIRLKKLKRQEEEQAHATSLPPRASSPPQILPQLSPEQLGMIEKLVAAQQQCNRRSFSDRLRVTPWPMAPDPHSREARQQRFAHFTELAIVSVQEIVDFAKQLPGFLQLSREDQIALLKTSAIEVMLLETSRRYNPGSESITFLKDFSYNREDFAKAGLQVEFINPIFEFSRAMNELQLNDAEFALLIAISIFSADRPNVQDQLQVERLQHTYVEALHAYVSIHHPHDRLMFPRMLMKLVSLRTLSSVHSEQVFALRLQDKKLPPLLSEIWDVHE
As to the kind of experiment: Activation of GAL4 fused human LXR alpha expressed in HEK293 cells after 24 hrs by luciferase reporter gene assay. The data set is classed as cell-based. The gist of the method: (§2)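 HEK293 cells (4x10⁴/well), grown in DMEM with 10% FBS at 37 °C under 5% CO₂, transiently co-transfected with pMH100X4-TK-luc, Renilla and the Gal4-LXR-α or Gal4-LXR-β plasmid. Dosing began 6 h after transfection and lasted 24 h, at 32, 16, 8, 4, 2 and 1 μM. Dual luciferase read-out. EC50 came from dose-response curves, averaged over three to five independent experiments, ± SD.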

Data set [4] is filed under the species Homo sapiens. As to the kind of experiment: Agonist activity at LXR in human U937 cells assessed as upregulation of ABCA1 mRNA levels at 10 uM after 6 hrs by qPCR analysis. Format: cell-based. In outline: as §1
In data set [5] the target is T2, Oxysterols receptor LXR-beta (Homo sapiens, UniProt P55055).
T2 sequence (P55055 whole entry): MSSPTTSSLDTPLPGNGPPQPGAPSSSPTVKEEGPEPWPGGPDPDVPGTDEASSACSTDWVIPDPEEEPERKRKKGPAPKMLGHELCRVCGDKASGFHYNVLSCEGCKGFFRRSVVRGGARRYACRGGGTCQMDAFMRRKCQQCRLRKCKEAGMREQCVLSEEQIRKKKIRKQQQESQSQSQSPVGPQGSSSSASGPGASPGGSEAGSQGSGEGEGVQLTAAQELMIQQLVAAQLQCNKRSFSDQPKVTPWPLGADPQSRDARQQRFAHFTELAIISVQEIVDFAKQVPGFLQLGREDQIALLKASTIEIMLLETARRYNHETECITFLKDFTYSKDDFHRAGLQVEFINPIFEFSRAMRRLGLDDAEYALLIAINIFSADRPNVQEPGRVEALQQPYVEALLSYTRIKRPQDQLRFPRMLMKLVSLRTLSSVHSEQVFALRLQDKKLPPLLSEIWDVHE
In words: Activation of GAL4 fused human LXR beta expressed in HEK293 cells after 24 hrs by luciferase reporter gene assay. Format: cell-based. In outline: as §2
(In general: Reporter assays use an easily measured gene product as a stand-in for the process of interest.)

The nature of data set [6]: Agonist activity at LXR in human U937 cells assessed as upregulation of FASN mRNA levels at 10 uM after 6 hrs by qPCR analysis. Format: cell-based. The gist of the method:
as §1

Data set [7] can be described thus: Agonist activity at LXR in human HepG2 cells assessed as upregulation of FASN mRNA levels at 10 uM after 6 hrs by qPCR analysis. Format: cell-based. The gist of the method: (§3)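 HepG2 cells treated with ligand (10 μM). Total RNA was extracted with TRIZOL; 2 µg was reverse-transcribed (1 h, 42 °C). SREBP1c, FASN and SCD1 transcripts were measured by qPCR. Mean ± SD of three biological samples; ANOVA with Dunnett's test.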

Data set [8] in a line: Agonist activity at LXR in human HepG2 cells assessed as upregulation of SCD1 mRNA levels at 10 uM after 6 hrs by qPCR analysis. The data set is classed as cell-based. The gist of the method:
as §3

Data set [9] is described as follows: Agonist activity at LXR in human HepG2 cells assessed as upregulation of SREBP1c mRNA levels at 10 uM after 6 hrs by qPCR analysis. Format: cell-based. In outline: as §3
For data set [10], the species on record is Homo sapiens. As to the kind of experiment: Agonist activity at LXR in human U937 cells assessed as downregulation of LPS-induced CCL2 mRNA expression at 10 uM after 6 hrs by qPCR analysis. Format: cell-based. In outline:
(§4)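 PMA-differentiated U937 cells (10 ng/ml PMA, 72 h) were given LPS 100 ng/ml together with compound (10 μM) for 6 h. CCL2 and TNFα mRNA were measured by qPCR after TRIZOL RNA extraction and reverse transcription. Three biological samples per group, mean ± SD.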

Data set [11] addresses T3, Peroxisome proliferator-activated receptor gamma (Homo sapiens) (UniProt P37231).
T3 sequence (whole entry): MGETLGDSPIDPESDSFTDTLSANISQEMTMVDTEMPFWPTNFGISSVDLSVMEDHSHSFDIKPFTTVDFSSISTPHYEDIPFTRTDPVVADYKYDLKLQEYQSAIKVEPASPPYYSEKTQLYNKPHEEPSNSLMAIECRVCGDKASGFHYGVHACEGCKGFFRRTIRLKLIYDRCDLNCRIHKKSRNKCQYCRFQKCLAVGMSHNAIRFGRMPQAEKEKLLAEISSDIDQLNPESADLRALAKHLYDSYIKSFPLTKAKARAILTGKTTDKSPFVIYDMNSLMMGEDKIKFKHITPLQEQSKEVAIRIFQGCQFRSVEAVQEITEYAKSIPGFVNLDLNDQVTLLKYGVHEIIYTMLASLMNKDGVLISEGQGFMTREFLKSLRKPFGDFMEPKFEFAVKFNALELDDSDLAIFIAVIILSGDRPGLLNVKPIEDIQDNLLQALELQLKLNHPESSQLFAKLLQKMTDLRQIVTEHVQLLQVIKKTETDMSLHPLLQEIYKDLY
In words: Activation of GAL4 fused human PPARgamma expressed in HEK293 cells at 10 uM after 24 hrs by luciferase reporter gene assay.

In a further data set the test system is HEK293. As to the kind of experiment: Activation of GAL4 fused human RXR expressed in HEK293 cells at 10 uM after 24 hrs by luciferase reporter gene assay.
Data set [12] is filed under the species Homo sapiens. As to the kind of experiment: Agonist activity at LXR in human U937 cells assessed as downregulation of LPS-induced TNFalpha mRNA expression at 10 uM after 6 hrs by qPCR analysis. The data set is classed as cell-based. The gist of the method:
as §4

In data set [13] the target is T4, Oxysterols receptor LXR-beta (Homo sapiens) (UniProt P55055).
T4 sequence (whole entry): T2 sequence (P55055 whole entry)
In words: Activation of GAL4 fused human LXR beta expressed in HEK293 cells after 24 hrs by luciferase reporter gene assay relative to 22R-HC. The data set is classed as cell-based. The gist of the method: (§5)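 HEK293 cells carrying the Gal4-LXR-α or Gal4-LXR-β chimera plus the pMH100X4-TK-luc and Renilla reporters. Treatment started 6 h post-transfection and ran 24 h. Dual luciferase read-out. Efficacy is given as % of the response to 8 μM 22R-HC, ± SD, from three to five independent experiments.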

The target in data set [14] is T5, Nuclear receptor subfamily 1 group I member 2 (Homo sapiens, UniProt O75469).
T5 sequence (O75469 whole entry): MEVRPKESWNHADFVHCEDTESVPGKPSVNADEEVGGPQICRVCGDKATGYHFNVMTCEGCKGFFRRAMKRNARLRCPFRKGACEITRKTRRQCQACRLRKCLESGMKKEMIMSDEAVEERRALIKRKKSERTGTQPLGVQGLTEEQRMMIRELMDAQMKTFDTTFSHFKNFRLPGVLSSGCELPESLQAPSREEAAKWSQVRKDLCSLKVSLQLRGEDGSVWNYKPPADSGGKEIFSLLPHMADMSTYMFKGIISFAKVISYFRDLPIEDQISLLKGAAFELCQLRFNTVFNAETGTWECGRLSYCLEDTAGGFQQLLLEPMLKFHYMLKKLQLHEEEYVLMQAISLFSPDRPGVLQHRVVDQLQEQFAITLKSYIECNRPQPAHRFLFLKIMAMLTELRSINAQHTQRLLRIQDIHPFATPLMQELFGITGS
In words: Activation of GAL4 fused human PXR expressed in HEK293 cells at 10 uM by luciferase reporter gene assay. To be noted: hek293, 10 µM.

In data set [15] the target is T6, Oxysterols receptor LXR-alpha (Homo sapiens) (UniProt Q13133).
T6 sequence (whole entry): T1 sequence (Q13133 whole entry)
As to the kind of experiment: Activation of GAL4 fused human LXR alpha expressed in HEK293 cells after 24 hrs by luciferase reporter gene assay relative to 22R-HC. Format: cell-based. In outline:
as §5

Activity calls are given as the source filed them. The calls are words filed in the database; no cut-off is given here.

For `CC(C)[C@@H](C)C[C@@H](O)[C@@H](C)[C@H]1CC[C@H]2C3=CC=C4C[C@@H](O)CC[C@]4(C)[C@H]3CC[C@]12C`, the Activity result in data set [1], in data set [2], in data set [6], in [7], in [8] and in data set [9] was “Not Active” in each case. Also, the EC50 result in data set [3] and in data set [5] was “Not Active” throughout. In the data set filed under Homo sapiens [4], the result was Active.
Turning to `CC[C@H](C[C@H](O)[C@@H](C)[C@H]1CC[C@H]2[C@@H]3CC=C4C[C@@H](O)CC[C@]4(C)[C@H]3CC[C@]12C)C(C)C`, the Activity entry in data set [1], in data set [2], in [6], in [7], in data set [8] and in [9] was “Not Active” throughout. Besides, the EC50 result in data set [3] and in [5] was “Not Active” each time.
Turning to `CC[C@@H](C(C)C)[C@@H](O)C[C@@H](C)[C@H]1CC[C@H]2[C@@H]3CC=C4C[C@@H](O)CC[C@]4(C)[C@H]3CC[C@]12C`, the Activity result in [1], in data set [2], in data set [6], in data set [7], in data set [8] and in [9] was “Not Active” throughout. Also, the EC50 result in [3] and in data set [5] was “Not Active” throughout. The outcome in the data set listed under Homo sapiens [4] was Active.
As for `CC[C@@H](C(C)C)[C@H](O)C[C@@H](C)[C@H]1CC[C@H]2[C@@H]3CC=C4C[C@@H](O)CC[C@]4(C)[C@H]3CC[C@]12C`, the Activity result in data set [1], in data set [2], in data set [6], in data set [7], in [8] and in data set [9] was “Not Active” each time. The result in the data set filed under Homo sapiens [10], in the data set listed under Homo sapiens [4] and in the data set filed under Homo sapiens [12] was Active. The result (in [11]; in the data set with HEK293) was inactive.
As for `CC(C)[C@@H](C)[C@H]1O[C@@H]1[C@@H](C)[C@H]1CC[C@H]2C3=CC=C4C[C@@H](O)CC[C@]4(C)[C@H]3CC[C@]12C`, the Activity result is listed as “Not Active” in data set [1]; “Not Active” in data set [2]; “Active” in [14]; “Not Active” in data set [6]; “Not Active” in data set [7]; “Not Active” in [8]. In [9], the Activity entry is listed as “Not Active”. The Efficacy in data set [13] was 30.4%; in [15], 93.2%. For the same compound, the result (in data set [11]; in the data set with HEK293) was inactive.
On to `CC[C@H](CC(=O)[C@@H](C)[C@H]1CC[C@H]2[C@@H]3CC=C4C[C@@H](O)CC[C@]4(C)[C@H]3CC[C@]12C)C(C)C`, for which the EC50 entry in [3] and in data set [5] was “Not Active” in each case.
Regarding `CC(C)[C@@H](C)C[C@H](O)[C@@H](C)[C@H]1CC[C@H]2C3=CC=C4C[C@@H](O)CC[C@]4(C)[C@H]3CC[C@]12C`, the Activity result in [1] is “Not Active”; in [2], “Not Active”; in data set [14] it was “Active”; in data set [6], “Not Active”; in [7], “Not Active”; in data set [8] it was “Not Active”. Also, the Activity entry in data set [9] is listed as “Not Active”. For the same compound, the outcome in the data set listed under Homo sapiens [10] and in the data set filed under Homo sapiens [4] was Active. For the same compound, the result (in [11]; in the data set on HEK293) was inactive.
